These results are taken from ChEMBL document CHEMBL2021892, “Rational design, synthesis and anti-proliferative properties of new CB2 selective cannabinoid receptor ligands: an investigation of the 1,8-naphthyridin-2(1H)-one scaffold” (Eur J Med Chem, 2012).

The inhibition is how much of the control response was suppressed. The term Ki denotes the equilibrium dissociation constant of an inhibitor or competing ligand from its target.

Calls of active or inactive are those of the source. The rule behind the calls is not given here.

Series [1] can be described thus: Solubility of the compound in DMSO/water solution. The series is classed as physicochemical.
The subject of series [2] is DU-145. In words: Antiproliferative activity against human DU145 cells at 0.3 uM after 24 hrs by SRB assay. The format is functional, cell-based. In outline: (§1)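 DU-145 cells seeded at 10,000 per well, exposed 24 h to CB2 ligands, with or without SR144528 (3 µM). Line 2 covers 0.1 to 1 µM; lines 3 and 4 use 0.3 µM. Proliferation read as O.D. by sulforhodamine B. Three independent experiments; two-tailed t-test against vehicle and against ligand plus SR144528.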
In general terms: The SRB assay estimates cell density from bound dye.

In series [3] the test system is DU-145. In words: Down-regulation of CB2 receptor protein level in human DU145 cells at 0.3 uM after 24 hrs by immunoblot analysis in presence of CB2 receptor antagonist SR144528. The format is functional, cell-based. In outline:
(§2)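 DU-145 cells incubated 24 h with ligand at 0.3 µM, with or without SR144528 at 3 µM. Cells washed in PBS, lysed at pH 7.5 in HEPES/NaCl/EDTA/NaF/vanadate/Triton buffer, and centrifuged at 12,000 g, 4 °C. 40 µg protein run on 12% SDS-PAGE and transferred to nitrocellulose. Blots probed overnight with anti-CB2, detected by HRP anti-rabbit and ECL, normalized to actin.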
(In general: Immunoblotting shows a protein as a band on a membrane.)

The subject of series [4] is DU-145. Nature of the series: Antiproliferative activity against human DU145 cells at 0.1 to 1 uM after 24 hrs by SRB assay. The format is functional, cell-based. The essentials: as §1
Series [5] deals with DU-145. Nature of the series: Antiproliferative activity against human DU145 cells at 0.3 uM after 24 hrs by SRB assay in presence of CB2 receptor antagonist SR144528. The format is functional, cell-based. The essentials: as §1
Series [6] concerns DU-145. In words: Down-regulation of CB2 receptor protein level in human DU145 cells at 0.3 uM after 24 hrs by immunoblot analysis in presence of CB1 receptor antagonist SR141716. The format is functional, cell-based.
In series [7] the test system is DU-145. Nature of the series: Down-regulation of CB2 receptor protein level in human DU145 cells at 0.3 uM after 24 hrs by immunoblot analysis. The format is functional, cell-based. The essentials: as §2
The subject of series [8] is DU-145. Nature of the series: Antiproliferative activity against human DU145 cells at 1 uM after 4 days by XTT assay. The format is functional. To be noted: DU-145, 96 h. In outline:
(§3)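 Cells kept at 37 °C, 5% CO2; seeded at 3 × 10³ cells per well, treated 3 h later with vehicle or ligand (1 µM in the four-day panel), medium and ligand renewed every two days for four days. Proliferation read by XTT staining; vehicle-treated O.D. taken as 100%. Two-tailed t-test versus vehicle.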

Series [9] has as its target Cannabinoid receptor 1 (Homo sapiens, UniProt P21554). Nature of the series: Displacement of [3H]CP55940 from recombinant human CB1 receptor expressed in human HEK293 cell membrane after 90 mins. The format is cell membranes. In outline: (§4)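 Membranes of HEK-293 cells transfected with human recombinant CB1R (Bmax 2.5 pmol/mg protein) or CB2R (Bmax 4.7 pmol/mg protein). Test compound at increasing concentrations displaced [3H]CP55,940 over 90 min at 30 °C. Ki obtained from IC50 by Cheng–Prusoff. Means of at least three experiments run in duplicate.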
In general terms: Loss of bound radioactivity is the signal in a displacement assay; it reports binding, not function.

Series [10] relates to HEK293. Nature of the series: Selectivity index, ratio of Ki for recombinant human CB1 receptor expressed in human HEK293 cell membrane to recombinant human CB2 receptor expressed in human HEK293 cell membrane. The series is classed as cell-based. In outline:
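Selectivity index is Ki(CB1)/Ki(CB2). Both Ki values come from [3H]CP55,940 displacement over 90 min at 30 °C, using membranes of HEK-293 cells expressing human recombinant CB1R or CB2R, with Cheng–Prusoff conversion.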

The nature of series [11]: Antiproliferative activity against human WS1 cells at 1 uM after 4 days by XTT assay. The series is classed as cell-based. To be noted: for Activity: ws1, 96 h, 1 µM. In outline:
as §3

Series [12] is described as follows: Antiproliferative activity against myelin basic protein-activated human lymphocytes at 0.3 uM. The series is classed as cell-based. To be noted: lymphocyte.
Series [13] deals with Cannabinoid receptor 2 (Homo sapiens, UniProt P34972). Nature of the series: Displacement of [3H]CP55940 from recombinant human CB2 receptor expressed in human HEK293 cell membrane after 90 mins. The series is classed as cell membranes. The essentials:
as §4

Series [14] deals with AGS. In words: Antiproliferative activity against human AGS cells at 1 uM after 4 days by XTT assay. To be noted: 96 h. The series is classed as functional. The essentials:
as §3

Series [15] has as its system MCF7. Nature of the series: Antiproliferative activity against human MCF7 cells at 1 uM after 4 days by XTT assay. The format is functional. To be noted: MCF7, 96 h. In outline:
as §3

Series [16] relates to T98G. Nature of the series: Antiproliferative activity against human T98G cells at 1 uM after 4 days by XTT assay. To be noted: 96 h. The format is functional. In outline:
as §3

Cannabinoid receptor 2, sequence (P34972 whole entry): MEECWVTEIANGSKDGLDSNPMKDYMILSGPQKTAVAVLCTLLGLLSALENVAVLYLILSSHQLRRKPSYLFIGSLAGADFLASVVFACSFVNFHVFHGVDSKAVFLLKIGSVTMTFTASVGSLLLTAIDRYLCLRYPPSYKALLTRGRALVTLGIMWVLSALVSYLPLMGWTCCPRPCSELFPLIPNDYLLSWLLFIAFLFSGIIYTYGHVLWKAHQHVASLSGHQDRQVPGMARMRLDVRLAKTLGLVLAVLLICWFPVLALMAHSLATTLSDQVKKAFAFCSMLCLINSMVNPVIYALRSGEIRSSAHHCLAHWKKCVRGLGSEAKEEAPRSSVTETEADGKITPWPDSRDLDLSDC
Cannabinoid receptor 1, sequence (P21554 whole entry): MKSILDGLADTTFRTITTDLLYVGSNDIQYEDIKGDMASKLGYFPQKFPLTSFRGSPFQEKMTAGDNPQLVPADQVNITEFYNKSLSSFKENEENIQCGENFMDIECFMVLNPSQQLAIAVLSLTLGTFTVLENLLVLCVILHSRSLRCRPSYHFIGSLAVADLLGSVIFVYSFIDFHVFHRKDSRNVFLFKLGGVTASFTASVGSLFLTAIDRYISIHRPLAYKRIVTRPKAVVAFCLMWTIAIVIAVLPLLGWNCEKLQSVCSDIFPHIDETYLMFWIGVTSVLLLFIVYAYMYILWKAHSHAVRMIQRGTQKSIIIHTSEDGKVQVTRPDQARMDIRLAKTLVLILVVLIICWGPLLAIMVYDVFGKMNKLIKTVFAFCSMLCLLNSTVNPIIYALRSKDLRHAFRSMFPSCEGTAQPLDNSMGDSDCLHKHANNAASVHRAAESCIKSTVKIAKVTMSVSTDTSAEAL

In the case of `O=C(NC1CCCCC1)c1c(O)c2cccnc2n(Cc2ccc(F)cc2)c1=O`, the solubility entry in [1] is “Insoluble”.

With `O=C(NC1CCCCCC1)c1cc2ccccc2n(CCN2CCOCC2)c1=O`, the outcome in series [2], in series [6] and in series [7] was Active. Also, the result in series [3] and in series [5] was inactive. Further, the inhibition entry in series [4] is “Active”. In addition, in series [8], testing at 1 µM gave an inhibition of 11%. Moreover, the Ki is 206 nM in [9] and 2 nM in [13]. In series [10], the Ratio Ki came out at 103. Moreover, the Activity entry in [11] and in series [12] was “Non-toxic” each time.

Regarding `O=C(NC1CCCCCC1)c1cccnc1OCc1ccc(F)cc1`, the inhibitory constant (Ki) came out at 100 nM in series [9] and 25 nM in series [13]. Moreover, the Ratio Ki in [10] is 4.

Turning to `O=C(NC1CCCCC1)c1c(O)c2cccnc2n(Cc2ccccc2)c1=O`, the figures for the inhibitory constant (Ki) in series [9] and in series [13] were 560 nM and 79 nM, respectively. Further, the Ratio Ki in series [10] came to 7.1.

On to `Cc1ccc(Cn2nc(C(=O)N[C@@H]3C(C)(C)[C@@H]4CC[C@@]3(C)C4)cc2-c2ccc(Cl)c(C)c2)cc1`, for which the result in series [5] was inactive. Also, the result in series [7] was Active. Besides, the Activity entry in [12] was “Non-toxic”.

For the compound `O=C(NC1CCCCC1)c1cccn(Cc2ccccc2)c1=O`, the values for the inhibition constant Ki in [9] and in series [13] were 800 nM and 200 nM, respectively. In addition, the Ratio Ki in [10] stood at 4.

`O=C(NC1CCCCC1)c1cccnc1OCc1ccc(F)cc1`: the Ki in [9] was 1810 nM; in series [13], 250 nM. Further, in series [10], the Ratio Ki was 7.3.

Take `O=C(NC1CCCCC1)c1cccn(CCN2CCOCC2)c1=O`: the inhibition constant Ki in series [9] was above 10000 nM; in [13], 7900 nM.

Consider `O=C(NC1CCCCC1)c1cc2ccccc2n(CCN2CCOCC2)c1=O`, for which the Ki came to 300 nM in [9] and 9 nM in [13]. Also, the Ratio Ki in series [10] is 33.

Regarding `O=C(NC1CCCCC1)c1cc2ccccc2n(Cc2ccccc2)c1=O`, the Ki was 67 nM in series [9] and 16 nM in series [13]. In [10], the Ratio Ki amounted to 4.2.

Regarding `O=C(NC1CCCCCC1)c1c(O)c2cccnc2n(Cc2ccc(F)cc2)c1=O`, the solubility entry in series [1] is listed as “Insoluble”.

On to `O=C(NC1CCCCCC1)c1cccn(CCN2CCOCC2)c1=O`, for which the results for the inhibitory constant (Ki) in series [9] and in [13] were 950 nM and 790 nM, respectively. Also, the Ratio Ki in series [10] was 1.2.

Turning to `O=C(NC1CCCCCC1)c1cc2ccccc2n(Cc2ccc(F)cc2)c1=O`, the inhibition constant (Ki) in [9] turned out to be 11.6 nM; in [13], 0.25 nM. Further, in [10], the Ratio Ki was found to be 48.

In the case of `O=C(NC1CCCCC1)c1c(O)c2cccnc2n(CCN2CCOCC2)c1=O`, the Ki stood at 64.6 nM in series [9] and 2.4 nM in series [13]. Further, the Ratio Ki in [10] worked out at 26.6.

For the compound `O=C(NC1CCCCC1)c1cc2ccccc2n(Cc2ccc(F)cc2)c1=O`, the values for the Ki in series [9] and in series [13] were 16.5 nM and 2.9 nM, respectively. For the same compound, in series [10], the Ratio Ki was 5.7.

On to `O=C(NC1CCCCCC1)c1c(O)c2cccnc2n(CCN2CCOCC2)c1=O`, for which the outcome in [2], in series [6] and in [7] was Active. Besides, the outcome in series [3] and in series [5] was inactive. For the same compound, the inhibition result in series [4] is “Active”. The inhibition at 1 µM in [14] came to 62%; in series [8], 33%; in series [15], 26%; in series [16] it was 15%. In addition, the inhibition constant (Ki) worked out at 234 nM in series [9] and 1.8 nM in series [13]. Further, the Ratio Ki in series [10] turned out to be 130. Also, the inhibition at 96 h, 1 µM in series [11] (WS1 cells) was determined as 21%. The Activity result in series [12] is on record as “Non-toxic”.

As for `O=C(NC1CCCCC1)c1cccnc1OCc1ccccc1`, the results for the inhibition constant (Ki) in [9] and in series [13] were above 10000 nM and 916 nM, respectively.

With `O=C(NC1CCCCC1)c1cccn(Cc2ccc(F)cc2)c1=O`, the Ki in series [9] is 70 nM; in [13], 20 nM. In series [10], the Ratio Ki amounted to 3.5.

On to `O=C(NC1CCCCC1)c1cc2ccccc2nc1OCc1ccc(F)cc1`, for which the Ki turned out to be 1200 nM in series [9] and 130 nM in series [13]. The Ratio Ki in [10] was 9.2.

`CCCC(C)(C)c1ccc2c(c1)OC(C)(C)[C@@H]1CC=C(C)C[C@@H]21`: the inhibition constant Ki in [9] came to 117 nM; in series [13], 1.82 nM.

Regarding `O=C(NC1CCCCCC1)c1cccn(Cc2ccc(F)cc2)c1=O`, the outcome in series [2], in series [6] and in series [7] was Active. The result in [3] and in series [5] was inactive. Further, the inhibition result in [4] was “Active”. Besides, the inhibition at 1 µM in series [8] was 15%; in series [15] it was 12%. Also, the results for the inhibition constant Ki in series [9] and in [13] were 43 nM and 7.8 nM, respectively. In addition, the Ratio Ki in series [10] was 5.5. Further, the Activity entry in series [11] and in series [12] was “Non-toxic” throughout.
